ChEMBL document CHEMBL1128396, “Synthesis and biological evaluation of a series of new parenteral optically active 3-[[(N-alkylpyridinium-4'-yl)thio]methyl]-2-oxaisocephems” (1995)
In brackets after ≈: the same amount, converted by molar mass.

How the values were obtained:
Type in all cases: functional
[1] = system: Escherichia coli; experiment: Antibacterial activity was determined against Escherichia coli NIHJ JC-2 (Gram-negative)
Procedure, shortened: (§1)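 2-fold agar dilution on Müller-Hinton agar. Overnight broth cultures were diluted to about 10^6 CFU/mL, and 10^4 CFU/spot was applied to plates with graded drug concentrations. Plates were incubated 18 h at 37 °C.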

[2] = system: Enterococcus faecalis; experiment: In vitro antibacterial activity against clinical isolates Enterococcus faecalis was determined; procedure, shortened: as §1
[3] = system: Enterococcus faecalis; experiment: Antibacterial activity was determined against Enterococcus faecalis ATCC 21212 (Gram-positive); procedure, shortened: as §1
[4] = system: Klebsiella pneumoniae; experiment: Antibacterial activity was determined against Klebsiella pneumoniae NCTC 9632 (Gram-negative); procedure, shortened: as §1
[5] = system: Mus musculus; experiment: Antibacterial activity was determined against MRSA 5120 at a challenge dose of 7.6*10e7 (cells/mouse) administered subcutaneously; settings: sc
Procedure, shortened: (§2)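 Cultures were grown overnight at 37 °C in tryptic soy broth (S. aureus, MRSA, E. faecalis) or Müller-Hinton broth (E. coli, S. pneumoniae). Graded doses were given subcutaneously 1 h post-infection. ED50 was calculated by probit from day-7 survival, with 95% confidence limits.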

[6] = system: Mus musculus; experiment: Antibacterial activity was determined against Staphylococcus aureus Smith at a challenge dose of 1.32*10e7 (cells/mouse) administered subcutaneously (value in parentheses indicates 95% CL); settings: sc
Procedure, shortened: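 Cultures were grown overnight at 37 °C in tryptic soy broth (S. aureus, MRSA, E. faecalis) or Müller-Hinton broth (E. coli, S. pneumoniae). Graded doses were given subcutaneously 1 h post-infection.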

[7] = system: Mus musculus; experiment: Antibacterial activity was determined against Escherichia coli 29 at a challenge dose of 1.35*10e6 (cells/mouse) administered subcutaneously; settings: sc; procedure, shortened: as §2
[8] = system: Mus musculus; experiment: Antibacterial activity was determined against Enterococcus faecalis C 0063 at a challenge dose of 7.00*10e7 (cells/mouse) administered subcutaneously; settings: sc; procedure, shortened: as §2
[9] = system: Pseudomonas aeruginosa; experiment: Antibacterial activity was determined against Pseudomonas aeruginosa ATCC 10145 (Gram-negative); procedure, shortened: as §1
[10] = system: Staphylococcus aureus; experiment: In vitro antibacterial activity against clinical isolates methicillin-resistant Staphylococcus aureus was determined
Procedure, shortened: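 2-fold agar dilution on Müller-Hinton agar. Overnight broth cultures were diluted to about 10^6 CFU/mL, and 10^4 CFU/spot was applied to plates with graded drug concentrations.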

[11] = system: Staphylococcus aureus; experiment: Antibacterial activity was determined against Methicillin-resistant Staphylococcus aureus (MRSA) 5038 (Gram-positive)
[12] = system: Staphylococcus aureus; experiment: Antibacterial activity was determined against Staphylococcus aureus FDA 209P (Gram-positive); procedure, shortened: as §1
[13] = system: Staphylococcus aureus; experiment: […] was determined against MRSA 5120
[14] = system: Serratia marcescens; experiment: Antibacterial activity was determined against Serratia marcescens ATCC 12648 (Gram-negative); procedure, shortened: as §1
[15] = system: Staphylococcus epidermidis; experiment: Antibacterial activity was determined against Staphylococcus epidermidis ATCC 12228 (Gram-positive); procedure, shortened: as §1
[16] = system: Streptococcus pneumoniae; experiment: In vitro antibacterial activity against clinical isolates Ampicillin-insensitive Streptococcus pneumoniae was determined; procedure, shortened: as §1

CO/N=C(\C(=O)N[C@@H]1C(=O)N2C(C(=O)[O-])=C(C[n+]3cccc4c3CCC4)CS[C@H]12)c1csc(N)n1 [CEFPIROME]
MIC [1]: 0.05 µg/mL (≈ 0.0972 µM) | MIC50 [2]: 50 µg/mL (≈ 97.2 µM) | MIC80 [2]: 100 µg/mL (≈ 194 µM) | MIC90 [2]: 100 µg/mL (≈ 194 µM) | MIC [3]: 25 µg/mL (≈ 48.6 µM) | MIC [4]: 0.05 µg/mL (≈ 0.0972 µM) | ED50 [5]: 27.7 mg/kg | ED50 [6]: 1.72 mg/kg | ED50 [7]: 0.64 mg/kg | ED50 [8]: > 100 mg/kg | MIC [9]: 6.25 µg/mL (≈ 12.1 µM) | MIC50 [10]: 50 µg/mL (≈ 97.2 µM) | MIC80 [10]: 100 µg/mL (≈ 194 µM) | MIC90 [10]: 100 µg/mL (≈ 194 µM) | MIC [11]: 100 µg/mL (≈ 194 µM) | MIC [12]: 0.39 µg/mL (≈ 0.758 µM) | MIC [13]: 50 µg/mL (≈ 97.2 µM) | MIC [14]: 0.2 µg/mL (≈ 0.389 µM) | MIC [15]: 0.39 µg/mL (≈ 0.758 µM) | MIC50 [16]: 0.39 µg/mL (≈ 0.758 µM) | MIC80 [16]: 0.78 µg/mL (≈ 1.52 µM) | MIC90 [16]: 0.78 µg/mL (≈ 1.52 µM)
